For data set [1], the species on record is Homo sapiens. The data set is described as follows: Selectivity ratio of IC50 for human 17beta-HSD2 to IC50 for human 17beta-HSD1. The gist of the method:
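Selectivity factor computed as IC50 for placental microsomal 17β-HSD2 (E2 500 nM, NAD+ 1500 µM) divided by IC50 for placental cytosolic 17β-HSD1 (E1 500 nM, NADH 500 µM).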

Data set [2] concerns the target Estrogen receptor beta (Homo sapiens) (UniProt Q92731). The data set is described as follows: Displacement of [2,4,6,7-3H]17beta-estradiol from human recombinant ERbeta receptor relative to 17-beta-estradiol. The procedure, abridged: (§1)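 ERα or ERβ (0.25 pmol) incubated with [2,4,6,7-3H]-E2 (10 nM) and test compound, 1 h, room temperature, 5% DMSO final. Non-specific binding with diethylstilbestrol (10 µM). Bound complexes captured on hydroxyapatite, washed, resuspended in ethanol and counted by liquid scintillation. RBA derived from inhibitor and E2 concentrations displacing 50% of bound labelled E2.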

Data set [3] addresses T1, 17-beta-hydroxysteroid dehydrogenase type 1 (Homo sapiens, UniProt P14061).
T1 sequence (P14061 whole entry): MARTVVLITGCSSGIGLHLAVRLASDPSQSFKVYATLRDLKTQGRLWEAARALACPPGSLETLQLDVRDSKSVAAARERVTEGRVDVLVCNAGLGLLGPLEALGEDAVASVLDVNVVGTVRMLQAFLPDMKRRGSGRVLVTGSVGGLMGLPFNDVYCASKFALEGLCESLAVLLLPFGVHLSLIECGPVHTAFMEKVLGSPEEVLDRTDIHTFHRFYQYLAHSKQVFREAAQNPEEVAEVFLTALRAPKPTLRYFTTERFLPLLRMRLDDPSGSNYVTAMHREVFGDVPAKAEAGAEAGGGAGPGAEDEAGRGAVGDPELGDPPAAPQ
As to the kind of experiment: Inhibition of human placental 17beta-HSD1 using estrone substrate. The gist of the method:
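Cytosolic fraction of human placenta incubated at 37 °C with NADH (500 µM) and inhibitor in 50 mM phosphate buffer, 20% glycerol, 1 mM EDTA, DMSO 1% final. Started with unlabelled plus [3H]-E1 (500 nM final); stopped after 10 min with HgCl2, extracted into diethylether. E1/E2 separated by HPLC with radio detection.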

The target of data set [4] is T2, 17-beta-hydroxysteroid dehydrogenase type 2 (Homo sapiens, UniProt P37059).
T2 sequence (P37059 whole entry): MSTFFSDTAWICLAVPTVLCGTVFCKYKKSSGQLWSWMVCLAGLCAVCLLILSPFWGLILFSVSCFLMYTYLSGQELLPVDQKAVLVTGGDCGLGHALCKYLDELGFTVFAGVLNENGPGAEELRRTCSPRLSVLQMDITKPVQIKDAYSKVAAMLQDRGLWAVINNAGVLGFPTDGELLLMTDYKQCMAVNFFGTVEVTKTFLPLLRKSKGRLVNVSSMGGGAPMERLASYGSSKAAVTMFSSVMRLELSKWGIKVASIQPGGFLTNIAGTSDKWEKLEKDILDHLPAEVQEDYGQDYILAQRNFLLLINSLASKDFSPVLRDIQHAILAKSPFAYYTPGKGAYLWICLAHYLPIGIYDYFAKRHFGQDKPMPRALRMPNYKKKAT
As to the kind of experiment: Inhibition of human placental 17beta-HSD2 using 17-beta-estradiol substrate. The procedure, abridged:
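Human placental microsomal fraction incubated 20 min at 37 °C with NAD+ (1500 µM), test compound and unlabelled plus [3H]-E2 (500 nM final). Extraction and HPLC with radio detection as for 17β-HSD1. Conversion = AUC(E1)/[AUC(E1)+AUC(E2)] × 100.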

Data set [5] addresses T3, Estrogen receptor (Homo sapiens) (UniProt P03372).
T3 sequence (whole entry): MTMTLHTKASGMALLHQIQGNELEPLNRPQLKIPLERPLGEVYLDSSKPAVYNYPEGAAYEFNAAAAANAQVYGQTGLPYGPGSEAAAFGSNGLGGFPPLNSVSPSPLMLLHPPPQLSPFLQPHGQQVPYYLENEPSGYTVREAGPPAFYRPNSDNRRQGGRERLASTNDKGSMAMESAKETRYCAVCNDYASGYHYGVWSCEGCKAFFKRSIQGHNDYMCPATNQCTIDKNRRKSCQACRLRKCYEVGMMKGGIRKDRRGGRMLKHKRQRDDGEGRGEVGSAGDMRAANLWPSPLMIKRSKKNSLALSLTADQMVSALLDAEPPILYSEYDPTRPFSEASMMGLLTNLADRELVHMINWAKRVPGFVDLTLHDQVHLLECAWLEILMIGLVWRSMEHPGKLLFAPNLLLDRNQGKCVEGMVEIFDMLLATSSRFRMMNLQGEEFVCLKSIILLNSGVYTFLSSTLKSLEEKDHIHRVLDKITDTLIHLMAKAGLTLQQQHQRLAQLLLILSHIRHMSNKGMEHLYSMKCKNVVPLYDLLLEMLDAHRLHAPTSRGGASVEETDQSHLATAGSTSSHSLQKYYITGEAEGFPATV
As to the kind of experiment: Displacement of [2,4,6,7-3H]17beta-estradiol from human recombinant ERalpha receptor relative to 17-beta-estradiol. The procedure, abridged:
as §1

Data set [6] in a line: Apparent permeability across human Caco-2 cells. It counts as ADME, cell-based. The procedure, abridged: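 Caco-2 monolayers cultured 10 days at higher seeding density; cassette dosing with four reference compounds; donor concentration 50 µM in 0.2 M MES pH 6.5 with 1% ethanol or DMSO. Acceptor sampled at 0, 60, 120, 180 min, donor at 0 and 180 min; LC/MS/MS analysis; triplicate runs; monolayer integrity by TEER and lucifer yellow.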
(In general: Caco-2 cells form a polarised layer with tight junctions and transporters.)

In data set [7] the target is T1, 17-beta-hydroxysteroid dehydrogenase type 1. The data set is described as follows: Inhibition of 17-beta-HSD1-mediated 17-beta-estradiol formation in human T47D cells. It counts as cell-based. The gist of the method: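 T47D cells, which express both 17β-HSD1 and 17β-HSD2, were kept in RPMI 1640 with 10% FCS at 37 °C, 5% CO₂. They were seeded in DMEM with FCS, then after 24 h switched to serum-free DMEM. Test compound was added in DMSO (1% final) and pre-incubated 30 min. Unlabelled plus [³H]-E1 (50 nM final) was added for 2.5 h. Steroids were extracted with ether, and E2 formed was quantified by HPLC with radiodetection.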

Data set [8] relates to T47D. The data set is described as follows: Estrogenic effect in human T47D cells assessed as stimulation of cell proliferation at 100 nM by MTT assay. In kind it is functional, cell-based. The gist of the method:
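T-47D cells grown 48 h in phenol red-free RPMI 1640 with 5% DCC-FCS, then treated with compound at 100 nM final (ethanol 1% final). E2 0.1 nM as positive control, ethanol as negative control. Medium and additives renewed every 2–3 days; after 8 days MTT reduction read at 590 nm. Stimulation = (proliferation relative to control set at 1, minus 1) × 100%.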
(In general: Tetrazolium assays rely on reduction of a dye to a coloured formazan, in cell work by metabolically active cells.)

Activity calls are given as the source filed them. The calls are words filed in the database; no cut-off is given here.

Sequence of Estrogen receptor beta (Homo sapiens) (Q92731 whole entry): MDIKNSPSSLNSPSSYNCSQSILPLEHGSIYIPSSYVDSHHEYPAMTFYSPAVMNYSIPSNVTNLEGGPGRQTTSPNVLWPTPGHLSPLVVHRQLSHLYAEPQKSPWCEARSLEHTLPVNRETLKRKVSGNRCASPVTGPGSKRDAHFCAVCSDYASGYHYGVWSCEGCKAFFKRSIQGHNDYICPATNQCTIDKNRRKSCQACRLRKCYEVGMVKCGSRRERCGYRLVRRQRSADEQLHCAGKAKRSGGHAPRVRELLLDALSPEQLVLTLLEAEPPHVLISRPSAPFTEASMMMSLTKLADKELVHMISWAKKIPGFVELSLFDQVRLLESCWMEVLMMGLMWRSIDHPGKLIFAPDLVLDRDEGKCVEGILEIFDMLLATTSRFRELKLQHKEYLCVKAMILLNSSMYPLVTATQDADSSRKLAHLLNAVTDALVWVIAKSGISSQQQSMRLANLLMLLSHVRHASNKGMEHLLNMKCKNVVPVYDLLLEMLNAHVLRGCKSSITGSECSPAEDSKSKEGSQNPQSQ

Take `Oc1ccc(-n2cc(-c3cccc(O)c3)nn2)cc1`: in data set [1], the Ratio IC50 came to 6. The RBA in data set [2] and in data set [5] was less than 0.01% each time. In addition, the results for the IC50 in data set [3] and in data set [4] were 1.32 µM and 8.12 µM, respectively.

`Oc1ccc(-c2cnc(-c3cccc(O)c3)o2)cc1`: the apparent permeability coefficient (Papp) (usually a coefficient for how fast a substance crosses the barrier) in data set [6] was 7.9 ×10⁻⁶ cm/s. For the same compound, the Ratio IC50 in data set [1] came to 56. Besides, the RBA was 0.5% in data set [2] and 0.01% in data set [5]. Further, the half-inhibitory concentration (IC50) (in general, the concentration that gives 50% inhibition) stood at 0.38 µM in data set [7], 0.31 µM in data set [3] and 17.5 µM in data set [4]. Besides, the outcome in data set [8] was inactive.

Take `Oc1ccc(-c2cn(-c3cccc(O)c3)nn2)cc1`: the Ratio IC50 in data set [1] stood at 9. In addition, the RBA in data set [2] and in data set [5] was 0.01% in each case. The 50% inhibitory concentration (IC50) is 0.84 µM in data set [3] and 7.28 µM in data set [4].

Turning to `Oc1ccc(-c2coc(-c3cccc(O)c3)n2)cc1`, in data set [1], the Ratio IC50 turned out to be 0.1. Further, the RBA in data set [2] and in data set [5] was 0.01% each time. For the same compound, the 50% inhibitory concentration (IC50) came to 1.85 µM in data set [3] and 0.25 µM in data set [4].

With `Oc1ccc(-c2cc(-c3cccc(O)c3)on2)cc1`, the Ratio IC50 in data set [1] was determined as 0.2. In addition, the values for the RBA in data set [2] and in data set [5] were less than 0.01% and 0.01%, respectively. For the same compound, the concentration for half-maximal inhibition (IC50) in data set [3] is 1.61 µM; in data set [4], 0.27 µM.

(Values after ChEMBL document CHEMBL1150770, “Design, synthesis and biological evaluation of bis(hydroxyphenyl) azoles as potent and selective non-steroidal inhibitors of 17beta-hydroxysteroid dehydrogenase type 1 (17beta-HSD1) for the treatment of estrogen-dependent diseases” (Bioorg Med Chem, 2008).)
